“And” between values parts separate entries of the source, which are not always exact repeats. Equal values may be shown once.
Experiments:
[1] = target: S1R (σ1R) (Cavia porcellus, UniProt Q60492); test: [3H]; assay type: binding; settings: guinea pig brain membranes, 1 mmol/L DPH
[2] = target: T1, human MOR (Homo sapiens, UniProt P35372); assay type: cell-based
[3] = target: T1, human MOR; assay type: cell-based; remark: listed apart in the source
[4] = tested on: male Wistar rats; test: Paw pressure test; assay type: in vivo, rat; settings: for maximal efficacy, paw pressure: single i.p.
[5] = tested on: male Wistar rats; test: Tail-flick test; assay type: in vivo, rat; settings: for maximal effect, tail flick: single i.p.
[6] = tested on: male Wistar rats; test: Carrageenan-induced acute inflammatory pain, mechanical allodynia; assay type: in vivo, rat; settings: for maximal effect, carrageenan mechanical allodynia: single i.p., ipsilateral paw
[7] = tested on: male Wistar rats; test: MIA-induced osteoarthritis pain, acute treatment, mechanical allodynia; assay type: in vivo, rat; settings: for maximal effect, MIA mechanical allodynia: single i.p., ipsilateral paw
[8] = tested on: male Wistar rats; test: Spared nerve injury; assay type: in vivo, rat; settings: for maximal effect, SNI mechanical allodynia: single i.p., ipsilateral paw
[9] = tested on: male Wistar rats; assay type: in vivo, rat; settings: 3 mg/kg i.p.
In short: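 Male Wistar rats received i.p. vehicle (0.5% hydroxypropyl methylcellulose) or test compound, dose groups n = 7–10. The read-out 20 min after dosing was paw-pressure PPT, tail-flick TFL, or von Frey PWT in carrageenan-, MIA- and SNI-induced pain models. Dose–response curves were fitted to a four-parameter logistic (variable slope) by least-squares non-linear fitting. Efficacy at 3 mg/kg i.p. was calculated from each model's curve.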

[10] = tested on: male Wistar rats; test: Intestinal transit inhibition; assay type: in vivo, rat
[11] = tested on: male Wistar rats; test: Whole body plethysmography; assay type: in vivo, rat
[12] = Plasma and brain pharmacokinetics, 3 mg/kg i.p. single dose; assay type: in vivo; settings: rat
In short: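 Male Wistar rats got a single 3 mg/kg i.p. dose: 48 rats, 8 sampling points, 6 per point. Blood went into heparinized tubes and was centrifuged 4 °C, 3700 × g, 10 min. Brains were homogenized in DPBS (1:5 w/w). After acetonitrile protein precipitation, LC–MS/MS quantified drug (LOQ 1 ng/mL plasma, 2 ng/g brain). AUC, Cmax, Tmax and t1/2 came from non-compartmental analysis. Brain-to-plasma ratio = AUC brain/AUC plasma.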

[13] = Plasma levels in the MIA study, repeated b.i.d. s.c. dosing; assay type: in vivo, rat
In short: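 MIA-injected male Wistar rats (n = 5/group) received 0.5, 1.5 or 3 mg/kg s.c. b.i.d. for 28 days, starting 14 days post-MIA. Caudal-vein blood was drawn on Day 1 (first dose) and Day 28 (last dose), 35–40 min post-dose, right after von Frey testing. Samples went into K2-EDTA tubes and were spun 4 °C, 3700 × g, 10 min. Acetonitrile precipitation preceded LC–MS/MS (LOQ 1 ng/mL). Values are mean ± SEM.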

[14] = Plasma pharmacokinetics in ferrets, single i.p. dose; assay type: in vivo, ferret
In short: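 Male ferrets received a single i.p. dose of 0.5 or 1 mg/kg. Serial blood was drawn via carotid catheter at predose, 5, 15, 30 min and 1, 2, 4, 7, 24 h. Samples went into heparinized tubes and were spun 4 °C, 3700 × g, 10 min. Plasma was acetonitrile-precipitated and measured by LC–MS/MS (LOQ 1 ng/mL). AUC and Cmax came from non-compartmental analysis.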

[15] = target: MOR (Rattus norvegicus, UniProt P33535); test: Brain MOR occupancy, ex vivo autoradiography with [3H]-DAMGO; assay type: in vivo; settings: ip, read-out: MOR occupancy, average, 3 mg/kg i.p.
[16] = target: human MOR; settings: read-out: In vitro binding affinity (Ki), MOR; cited from earlier work
[17] = target: human S1R; settings: read-out: In vitro binding affinity (Ki), S1R; cited from earlier work
[18] = more than 180 targets; cited from earlier work
[19] = tested on: mice; settings: repeated b.i.d. administration for 10 days in mice; cited from earlier work
[20] = tested on: male ferrets (Mustela putorius furo); test: Proemetic response in ferrets; settings: for emetic response (retching and vomiting, words) / nausea-like global score: 4 h observation
[21] = target: S1R (Rattus norvegicus, UniProt Q9R0C9); test: Brain S1R occupancy, ex vivo autoradiography with [3H]-; assay type: in vivo; settings: morphine 10 mg/kg, oxycodone 3 mg/kg i.p., 30 min
S1R, sequence (Q9R0C9 whole entry): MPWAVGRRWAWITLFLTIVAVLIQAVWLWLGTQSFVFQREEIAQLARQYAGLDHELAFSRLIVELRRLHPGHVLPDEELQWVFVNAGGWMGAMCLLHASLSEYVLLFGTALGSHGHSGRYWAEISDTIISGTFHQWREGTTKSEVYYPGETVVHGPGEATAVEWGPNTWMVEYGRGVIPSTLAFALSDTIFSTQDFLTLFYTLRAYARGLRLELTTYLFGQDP

T1 sequence (P35372 whole entry): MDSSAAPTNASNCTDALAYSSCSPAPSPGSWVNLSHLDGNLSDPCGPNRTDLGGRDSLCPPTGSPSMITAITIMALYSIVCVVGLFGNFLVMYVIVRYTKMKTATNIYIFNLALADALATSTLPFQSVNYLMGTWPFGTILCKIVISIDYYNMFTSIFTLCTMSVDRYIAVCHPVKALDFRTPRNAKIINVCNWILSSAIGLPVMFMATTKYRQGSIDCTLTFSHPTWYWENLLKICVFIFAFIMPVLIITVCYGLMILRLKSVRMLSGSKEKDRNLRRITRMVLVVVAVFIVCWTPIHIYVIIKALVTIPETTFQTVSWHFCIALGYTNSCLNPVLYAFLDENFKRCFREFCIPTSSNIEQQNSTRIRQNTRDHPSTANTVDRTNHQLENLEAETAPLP
S1R (σ1R), sequence (Q60492 whole entry): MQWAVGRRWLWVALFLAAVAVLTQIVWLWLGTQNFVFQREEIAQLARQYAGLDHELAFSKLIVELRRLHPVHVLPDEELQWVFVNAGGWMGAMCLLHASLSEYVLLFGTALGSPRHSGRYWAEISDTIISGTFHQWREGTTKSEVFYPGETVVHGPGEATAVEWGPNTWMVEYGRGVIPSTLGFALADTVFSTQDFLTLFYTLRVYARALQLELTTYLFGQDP
MOR, sequence (P33535 whole entry): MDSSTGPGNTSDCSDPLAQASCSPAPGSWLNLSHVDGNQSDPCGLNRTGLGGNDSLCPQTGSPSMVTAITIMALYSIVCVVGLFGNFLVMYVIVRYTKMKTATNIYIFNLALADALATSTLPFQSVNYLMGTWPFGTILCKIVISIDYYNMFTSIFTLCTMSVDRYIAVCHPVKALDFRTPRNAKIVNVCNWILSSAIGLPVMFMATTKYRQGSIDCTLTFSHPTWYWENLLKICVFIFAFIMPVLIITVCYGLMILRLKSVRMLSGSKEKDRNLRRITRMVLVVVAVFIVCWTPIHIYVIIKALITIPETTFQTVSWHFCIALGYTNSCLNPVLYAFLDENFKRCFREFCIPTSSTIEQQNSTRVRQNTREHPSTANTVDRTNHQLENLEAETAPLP

COc1ccc2c(c1)[C@]13CCCC[C@@H]1[C@H](C2)N(C)CC3 [dextromethorphan, Dextromethorphan, reference compound]
Ki without DPH/Ki with DPH [1]: 9.0

CCN1CC2(CCN(CCc3cc(F)ccc3F)CC2)O[C@H](C)C1=O [WLB-73502, (R)-9-(2,5-difluorophenethyl)-4-ethyl-2-methyl-1-oxa-4,9-diazaspiro[5.5]undecan-3-one]
cAMP lgτ (operational efficacy, G-protein pathway) [2]: 1.58 | effect on β-arrestin-2 recruitment [3]: no effect | Ki without DPH/Ki with DPH [1]: 0.9 | potency relative to morphine, paw pressure ([4]; more potent than morphine): ~4 fold and 3 fold | maximal efficacy, paw pressure [4]: ≥ 80% | potency relative to morphine, tail flick ([5]; more potent than morphine): ~4 fold | maximal effect, tail flick [5]: ≥ 95% | potency relative to morphine, carrageenan ([6]; more potent than morphine): 2 fold | maximal effect, carrageenan mechanical allodynia [6]: ≥ 80% | potency relative to morphine, MIA ([7]; more potent than morphine): 2 fold | maximal effect, MIA mechanical allodynia [7]: ≥ 95% | potency relative to morphine, SNI ([8]; more potent than morphine): 8 fold | potency relative to oxycodone, SNI ([8]; more potent than oxycodone): 3 fold | maximal effect, SNI mechanical allodynia [8]: 91.2 ± 5.9% | Antinociceptive efficacy, average of the pain models [9]: 75% | intestinal transit inhibition ([10]; 2.5 mg/kg i.p.): did not significantly inhibit | intestinal transit inhibition ([10]; 5 mg/kg i.p.): did not significantly inhibit | intestinal transit inhibition ([10]; 10 mg/kg i.p.): 19% | intestinal transit inhibition ([10]; 20 mg/kg i.p.): 59% | minute volume (MV) inhibition ([11]; 1.25 mg/kg i.p.): did not significantly change MV | minute volume (MV) inhibition ([11]; 5 mg/kg i.p.): did not significantly change MV | minute volume (MV) inhibition ([11]; 10 mg/kg i.p.): ~30% | minute volume (MV) inhibition ([11]; 20 mg/kg i.p.): ~30% | Brain-to-plasma ratio (AUC brain/AUC plasma) ([12]; 3 mg/kg i.p.): 2.57 | Cmax ([12]; Wistar, brain, ip, 3 mg/kg): 982 ± 191 ng/g | Tmax ([12]; Wistar, brain, ip, 3 mg/kg, 3 mg/kg i.p.): 4.8 min | half-life ([12]; Wistar, brain, ip, 3 mg/kg, t1/2, brain, 3 mg/kg i.p.): 20.4 min | AUC(0-inf) ([12]; Wistar, plasma, ip, 3 mg/kg): 136 ± 15 ng·h/mL | Cmax ([12]; Wistar, plasma, ip, 3 mg/kg): 441 ± 73 ng/mL | Tmax ([12]; Wistar, plasma, ip, 3 mg/kg, 3 mg/kg i.p.): 4.8 min | Tmax ([12]; Wistar, plasma, ip, 3 mg/kg, 3 mg/kg i.p., first sampling time): 5 min | AUC0–∞ ([12]; brain, 3 mg/kg i.p.): 350 ± 40 (ng·h/g) | Plasma concentration ([13]; 0.5 mg/kg s.c. b.i.d., Day 28, 35–40 min after administration): 82 ± 3.2 ng/mL | Plasma concentration ([13]; 0.5 mg/kg s.c., Day 1, 35–40 min after administration): 47.3 ± 3.8 ng/mL | Plasma concentration ([13]; 1.5 mg/kg s.c. b.i.d., Day 28, 35–40 min after administration): 283.7 ± 10.4 ng/mL | Plasma concentration ([13]; 1.5 mg/kg s.c., Day 1, 35–40 min after administration): 174.9 ± 7.4 ng/mL | Plasma concentration ([13]; 3 mg/kg s.c. b.i.d., Day 28, 35–40 min after administration): 550.6 ± 33.8 ng/mL | Plasma concentration ([13]; 3 mg/kg s.c., Day 1, 35–40 min after administration): 361 ± 24.7 ng/mL | AUC(0-inf) ([14]; ferret, plasma, ip, 1 mg/kg): 2460 ± 625 ng·h/mL | Cmax ([14]; ferret, plasma, ip, 1 mg/kg): 620 ± 98 ng/mL | AUC in ferrets at 1 mg/kg relative to rats at 3 mg/kg ([14]; higher in ferrets): 18 fold | receptor occupancy at 3 mg/kg [15]: 50% | Ki [16]: 64 nM | Ki [17]: 118 nM | selectivity against target panel [18]: selective | naloxone-precipitated withdrawal signs [19]: not detected | emetic response (retching and vomiting, words) ([20]; 0.5 mg/kg i.p.): did not induce any emetic response | nausea-like global score ([20]; 0.5 mg/kg i.p.): ~2 | emetic response (retching and vomiting, words) ([20]; 1 mg/kg i.p.): did not induce any emetic response | nausea-like global score ([20]; 1 mg/kg i.p.): ~4

COc1ccc2c3c1O[C@H]1C(=O)CC[C@@]4(O)[C@@H](C2)N(C)CC[C@]314 [oxycodone, reference compound]
β-Arrestin lgτ [3]: −0.28 | maximal efficacy, paw pressure [4]: ≥ 80% | maximal effect, tail flick [5]: ≥ 95% | maximal effect, carrageenan mechanical allodynia [6]: ≥ 80% | maximal effect, MIA mechanical allodynia [7]: ≥ 95% | maximal effect, SNI mechanical allodynia [8]: 74.9 ± 7.5% | intestinal transit inhibition ([10]; 2.5 mg/kg i.p.): no effect | intestinal transit inhibition ([10]; 5 mg/kg i.p.): 72% | intestinal transit inhibition ([10]; 10 mg/kg i.p.): 93% | minute volume (MV) inhibition ([11]; 1.25 mg/kg i.p.): did not significantly modify MV | minute volume (MV) inhibition ([11]; 5 mg/kg i.p.): 30% | minute volume (MV) inhibition ([11]; 10 mg/kg i.p.): 50%

CN1CC[C@]23c4c5ccc(O)c4O[C@H]2[C@@H](O)C=C[C@H]3[C@H]1C5 [morphine, Morphine, reference compound]
maximal efficacy, paw pressure [4]: ≥ 80% | maximal effect, tail flick [5]: ≥ 95% | maximal effect, carrageenan mechanical allodynia [6]: ≥ 80% | maximal effect, MIA mechanical allodynia [7]: ≥ 95% | maximal effect, SNI mechanical allodynia [8]: 82.2 ± 11.1% | effect on [3H]-(+)-pentazocine specific binding in rat cortex and striatum [21]: neither morphine nor oxycodone had a significant effect | nausea-like global score ([20]; 0.5 mg/kg s.c.): ~12 | retches ([20]; 0.5 mg/kg s.c., 4 h period): 2.17 ± 0.60 | vomits ([20]; 0.5 mg/kg s.c., 4 h period): 1.17 ± 0.65
